For test [1], the target named is T1, Bile acid receptor (Homo sapiens) (UniProt Q96RI1).
T1 sequence (whole entry): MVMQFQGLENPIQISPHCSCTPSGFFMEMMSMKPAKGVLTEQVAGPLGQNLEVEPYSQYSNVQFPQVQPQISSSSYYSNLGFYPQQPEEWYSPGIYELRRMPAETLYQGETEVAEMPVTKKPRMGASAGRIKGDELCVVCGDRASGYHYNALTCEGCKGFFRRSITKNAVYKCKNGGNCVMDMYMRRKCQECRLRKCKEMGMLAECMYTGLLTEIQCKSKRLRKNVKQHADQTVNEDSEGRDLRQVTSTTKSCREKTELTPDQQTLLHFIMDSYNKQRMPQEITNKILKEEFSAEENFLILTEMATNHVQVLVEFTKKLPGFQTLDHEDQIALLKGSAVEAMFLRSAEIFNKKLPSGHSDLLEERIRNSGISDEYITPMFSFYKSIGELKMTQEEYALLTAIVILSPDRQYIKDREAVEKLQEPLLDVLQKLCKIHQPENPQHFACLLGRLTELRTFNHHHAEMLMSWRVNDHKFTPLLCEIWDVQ
Put plainly: Antagonist activity at human FXR in human HepG2 cells assessed as reduction in triglyceride level at 10 uM after 24 hrs. The test is classed as functional, cell-based. In outline:
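HepG2 cells were serum-starved overnight in FBS-free DMEM, then given DMSO or compound for 24 h in serum-free DMEM. Cells were lysed in RIPA buffer, sonicated on ice and centrifuged at 12000 rpm, 4 °C. Triglyceride and total cholesterol in the cleared lysate were measured by kits, with total protein by BCA. At least three experiments.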

In test [2] the target is T2, Peroxisome proliferator-activated receptor gamma (Homo sapiens) (UniProt P37231).
T2 sequence (whole entry): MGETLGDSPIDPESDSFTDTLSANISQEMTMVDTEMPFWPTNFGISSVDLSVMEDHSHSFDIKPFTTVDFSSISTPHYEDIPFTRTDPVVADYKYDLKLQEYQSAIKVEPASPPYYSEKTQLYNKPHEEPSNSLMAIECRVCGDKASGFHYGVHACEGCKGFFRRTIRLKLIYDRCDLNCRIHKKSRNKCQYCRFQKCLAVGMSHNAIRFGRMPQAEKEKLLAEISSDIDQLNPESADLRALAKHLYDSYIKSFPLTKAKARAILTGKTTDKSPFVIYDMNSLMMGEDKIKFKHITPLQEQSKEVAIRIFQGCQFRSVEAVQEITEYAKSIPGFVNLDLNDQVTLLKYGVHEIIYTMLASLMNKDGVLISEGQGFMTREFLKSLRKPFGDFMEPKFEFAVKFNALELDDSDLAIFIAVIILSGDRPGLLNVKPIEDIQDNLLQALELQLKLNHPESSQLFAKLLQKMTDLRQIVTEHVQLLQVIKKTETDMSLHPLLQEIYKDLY
As to the kind of experiment: Antagonist activity at recombinant PPARgamma LBD expressed in HEK293T cells co-expressing GAL4 DBD assessed as inhibition of rosiglitazone-induced transactivation at 20 uM by luciferase reporter gene assay. The test is classed as functional, cell-based. As to conditions: HEK-293T. A digest of the protocol:
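One-hybrid assay in HEK293T cells cotransfected with a Gal4 DBD–NR-LBD fusion (RXRα, LXRα, GR, PR, PPARδ or PPARγ) plus UAS-TK-Luc reporter. Compound was 20 μM, given alone or with agonist: 9cRA 0.1 μM (RXRα), TO901317 0.5 μM (LXRα), dexamethasone 50 nM (GR), progesterone 100 nM (PR), GW1516 10 μM (PPARδ), rosiglitazone 10 μM (PPARγ). Luciferase read-out; three independent experiments.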
In general terms: Reporter assays use an easily measured gene product as a stand-in for the process of interest.

Structures are written as SMILES. Calls of active or inactive are those of the source. No cut-off for these calls is given here.

A word on the inhibition: it is the relative decrease from the control value, in per cent. Turning to `COc1cc(/C=C2\C(=O)N(c3cccc([N+](=O)[O-])c3)N=C2c2ccccc2)ccc1O`, in test [1], the inhibition worked out at 35.2%. The inhibition result in test [2] was “inactive”.
